These results are taken from ChEMBL document CHEMBL1124174, “Substituted benzamides. 1. Potential nondopaminergic antagonists of chemotherapy-induced nausea and emesis” (J Med Chem, 1988).

Each structure is given as a SMILES string.

One assay addresses D(2) dopamine receptor (Rattus norvegicus, UniProt P61169). Nature of the assay: In vitro antagonistic activity against Dopamine receptor D2 was evaluated for the inhibition of [3H]spiperone binding. In a few lines:
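Rat striatal membranes were prepared by differential centrifugation in 50 mM Tris pH 7.4 at 4 °C. Membrane protein (10 mg) was incubated 15 min at 37 °C with 0.1 nM [3H]spiperone and varying competitor concentrations. Buffer: 50 mM Tris HCl pH 7.5, 0.1% ascorbic acid, pargyline, 120 mM NaCl, 5 mM KCl, 2 mM CaCl2, 1 mM MgCl2. (+)-Butaclamol defined nonspecific binding. Bound ligand was collected by filtration and scintillation counted. IC50 by log-logit regression.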

Assay [1] concerns Canis familiaris. Put plainly: In vivo antagonism of cisplatin-induced emesis in dog measured as emetic episodes, twice the dose of 6 mg/kg in 2 dogs. The assay is classed as functional, Canis lupus familiaris. The gist of the method:
(§1)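 Nonfasted mature male or female beagles were dosed sc twice, 30 min before and 120 min after cisplatin (3 mg/kg iv; 3 mg/mL in warm 0.9% saline, used immediately). Emesis was observed up to 5 h; events within 2 min counted as one episode. Results were given as mean emetic episodes and % protection versus a dynamic control (historical and concurrent saline means pooled). t test versus saline.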

Assay [2] has as its target D(2) dopamine receptor (Canis lupus familiaris) (UniProt Q9GJU1). Nature of the assay: In vivo antagonism activity against dopamine D2 receptor was measured as emesis in dog when administered subcutaneously. The assay is classed as functional, organism-based.
Assay [3] has as its system Canis familiaris. Put plainly: In vivo antagonism of cisplatin-induced emesis in dog measured as emetic episodes, twice the dose of 3 mg/kg in 2 dogs. The assay is classed as functional, Canis lupus familiaris. The gist of the method:
as §1

Assay [4] concerns the target D(2) dopamine receptor (Rattus norvegicus) (UniProt P61169). Put plainly: In vivo antagonistic activity against dopamine D2 receptor was measured as catalepsy in rat when administered subcutaneously. In kind it is functional, organism-based. In a few lines: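 Male Long Evans rats (275 g) received graded sc doses in dilute aqueous HCl (pH 4.5-5.5). They were observed 180 min for catalepsy, scored when the animal stayed stationary ≥15 s on a four-cork template.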

In assay [5] the test system is Mustela putorius furo. Nature of the assay: In vivo antagonism of cisplatin-induced emesis in ferret measured as percentage protection for twice the dose of 3 mg/kg and in 3 ferrets. The assay is classed as functional. In a few lines: (§2)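 Nonfasted castrated male Fitch ferrets (1–1.5 kg) had jugular catheters implanted ≥48 h earlier under anesthesia. Compounds or saline were given iv twice, 5 min before and 90 min after cisplatin (12 mg/kg iv; 12 mg/mL in warm 0.9% saline). Emesis was observed up to 4 h; events within 1 min counted as one episode. Results were given as mean emetic episodes and % protection versus a pooled historical/concurrent control. t test versus saline.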

In assay [6] the test system is Mustela putorius furo. Put plainly: In vivo antagonism of cisplatin-induced emesis in ferret measured as emetic episodes, twice the dose of 3 mg/kg and in 3 ferrets. In kind it is functional. In a few lines:
as §2

For assay [7], the target named is D(2) dopamine receptor (Rattus norvegicus) (UniProt P61169). Nature of the assay: In vivo antagonism activity against D2 receptor was measured as stereotypy in rat when administered subcutaneously. In kind it is functional, organism-based. In a few lines:
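Male Long Evans rats (275 g) were dosed sc in dilute aqueous HCl (pH 4.5-5.5) 30 min before apomorphine (1 mg/kg sc).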

Assay [8] relates to Canis familiaris. Put plainly: In vivo antagonism of cisplatin-induced emesis in dog measured as percentage protection for twice the dose of 3 mg/kg in 2 dogs. The assay is classed as functional, Canis lupus familiaris. In a few lines: as §1
The test system of assay [9] is Mustela putorius furo. Nature of the assay: In vivo antagonism of cisplatin-induced emesis in ferret measured as emetic episodes, twice the dose of 1 mg/kg and in 3 ferrets. The assay is classed as functional. The gist of the method: as §2
In assay [10] the test system is Mustela putorius furo. Nature of the assay: In vivo antagonism of cisplatin-induced emesis in ferret measured as percentage protection for twice the dose of 31 mg/kg and in 3 ferrets. The assay is classed as functional. The note with it: dose 1 mg/kg; in the assay text read “1 mg/kg” for “31 mg/kg”. In a few lines:
as §2

Assay [11] relates to Canis familiaris. Put plainly: In vivo antagonism of cisplatin-induced emesis in dog measured as percentage protection for twice the dose of 6 mg/kg in 2 dogs. In kind it is functional, Canis lupus familiaris. The gist of the method: as §1
For assay [12], the system named is Mustela putorius furo. Put plainly: In vivo antagonism of cisplatin-induced emesis in ferret measured as percentage protection for twice the dose of 1 mg/kg and in 3 ferrets. The assay is classed as functional. In a few lines:
as §2

The subject of assay [13] is Mustela putorius furo. Put plainly: In vivo antagonism of cisplatin-induced emesis in ferret measured as emetic episodes, twice the dose of mg/kg and in 3 ferrets. The assay is classed as functional. In a few lines: as §2
The test system of assay [14] is Mustela putorius furo. Nature of the assay: in vivo antagonism of cisplatin-induced emesis in ferret measured as emetic episodes, twice the dose of 3 mg/kg and in 3 ferrets. The assay is classed as functional. In a few lines:
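Nonfasted castrated male Fitch ferrets (1–1.5 kg) carried jugular vein catheters implanted at least 48 h earlier under general anesthesia. Test compound or saline was given iv twice, 5 min before and 90 min after cisplatin (12 mg/kg iv; 12 mg/mL in warm saline). Emesis was watched for 4 h, with events within 1 min counted as one episode. % protection is relative to a pooled historical-plus-concurrent control, with t test versus saline.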

Assay [15] deals with Canis familiaris. Put plainly: In vivo antagonism of cisplatin-induced emesis in dog measured as emetic episodes, twice the dose of 6 mg/kg in 3 dogs. The assay is classed as functional, Canis lupus familiaris. The gist of the method: (§3)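 Nonfasted mature male or female beagles received test compound or saline sc twice, 30 min before and 120 min after cisplatin (3 mg/kg iv; 3 mg/mL in warm 0.9% saline, used at once). Emesis observed up to 5 h. Emetic episode = expulsion of stomach content; events within 2 min counted as one. Protection calculated against a dynamic control (historical mean pooled with concurrent saline control).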

The subject of assay [16] is Canis familiaris. Put plainly: In vivo antagonism of cisplatin-induced emesis in dog measured as percentage protection for twice the dose of 6 mg/kg in 3 dogs. In kind it is functional, Canis lupus familiaris. In a few lines:
as §3

D(2) dopamine receptor (Rattus norvegicus), sequence (P61169 whole entry): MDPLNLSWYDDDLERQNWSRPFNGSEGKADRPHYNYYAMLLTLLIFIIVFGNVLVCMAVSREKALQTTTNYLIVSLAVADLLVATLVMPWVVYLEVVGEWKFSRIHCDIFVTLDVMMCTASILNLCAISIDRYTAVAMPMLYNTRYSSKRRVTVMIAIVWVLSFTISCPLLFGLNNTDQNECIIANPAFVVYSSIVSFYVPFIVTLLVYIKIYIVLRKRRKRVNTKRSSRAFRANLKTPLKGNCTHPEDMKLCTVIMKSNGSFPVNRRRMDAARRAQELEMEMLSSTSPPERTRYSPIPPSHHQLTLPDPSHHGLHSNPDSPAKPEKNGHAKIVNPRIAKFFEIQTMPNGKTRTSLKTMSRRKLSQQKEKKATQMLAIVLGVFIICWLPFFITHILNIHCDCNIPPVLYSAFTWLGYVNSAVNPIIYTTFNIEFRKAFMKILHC
D(2) dopamine receptor (Canis lupus familiaris), sequence (Q9GJU1 whole entry): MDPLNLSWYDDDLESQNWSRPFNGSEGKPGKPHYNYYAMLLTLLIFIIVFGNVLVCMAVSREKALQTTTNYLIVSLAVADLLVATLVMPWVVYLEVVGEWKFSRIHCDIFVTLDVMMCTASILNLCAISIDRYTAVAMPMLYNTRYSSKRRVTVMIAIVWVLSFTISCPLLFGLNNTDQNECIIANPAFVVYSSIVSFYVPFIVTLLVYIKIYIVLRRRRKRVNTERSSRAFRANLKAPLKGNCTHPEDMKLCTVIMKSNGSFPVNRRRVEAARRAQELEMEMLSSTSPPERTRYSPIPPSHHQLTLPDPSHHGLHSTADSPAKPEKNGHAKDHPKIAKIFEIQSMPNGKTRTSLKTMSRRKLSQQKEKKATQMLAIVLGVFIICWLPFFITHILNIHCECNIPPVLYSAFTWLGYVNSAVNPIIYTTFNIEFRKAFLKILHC
D(2) dopamine receptor, sequence (P61169 whole entry): as the sequence (P61169 whole entry) above

By IC50 is commonly meant the concentration that inhibits the measured activity by half. As a reminder, the ED50 is the dose that gives a 50% effect, or the effect in half of the subjects. A high value points to a need for a large dose. On to `C#CCOc1cc(N)c(Cl)cc1C(=O)NCCN(CC)CC`, for which the IC50 on D(2) dopamine receptor is above 1000 nM. In addition, the Emetic episodes with Canis familiaris [1] amounted to 2; in the assay on Canis familiaris [3] it was 3.5; in the assay on Mustela putorius furo [6] it was 3.3; in the assay on Mustela putorius furo [9], 4.3. The ED50 in assay [2] is above 1 mg/kg; in assay [4] it was above 40 mg/kg; in assay [7], above 40 mg/kg. Moreover, the Protection in the assay with Mustela putorius furo [5] is given as 50%; with Canis familiaris [8], 72%; in the assay with Mustela putorius furo [10], 40%; with Canis familiaris [11], 73%.

On to `CCN(CC)CCNC(=O)c1cc(Cl)c(N)cc1OCC(C)OC` (configuration not stated), for which the IC50 on D(2) dopamine receptor was above 1000 nM. In addition, the values for the Protection in the assay on Mustela putorius furo [12] and with Mustela putorius furo [5] were 57% and 86%, respectively. The ED50 was above 3 mg/kg in [2], above 40 mg/kg in [4] and above 40 mg/kg in assay [7]. Also, the results for the Emetic episodes in the assay on Mustela putorius furo [13] and in the assay with Mustela putorius furo [14] were 3 and 1, respectively.

Turning to `O=c1[nH]c2ccccc2n1CCCN1CCC(n2c(=O)[nH]c3cc(Cl)ccc32)CC1` [DOMPERIDONE], the Emetic episodes in the assay with Canis familiaris [15] is on record as 9.7; in the assay with Mustela putorius furo [6] it was 3.3. In addition, the ED50 in assay [2] is 0.08 mg/kg; in [4], above 40 mg/kg; in assay [7] it was above 40 mg/kg. Also, the Protection in the assay on Mustela putorius furo [5] is listed as 50%; in the assay with Canis familiaris [16], 30%.
